Test results taken from ChEMBL document CHEMBL1141056, “Aqua mediated synthesis of substituted 2-amino-4H-chromenes and in vitro study as antibacterial agents” (Bioorg Med Chem Lett, 2005).

How the values were obtained:
Type in all cases: functional, organism-based
Escherichia coli [1] = experiment: Antibacterial activity against Escherichia coli (ATCC 25922) at concentration 0.5 uM/ml in dimethylformamide, + = resistant
Outline: (§1)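 Broth microdilution MIC per NCCLS standard protocol. Compounds dissolved in DMF and doubling-diluted in Mueller Hinton broth across 0.5–128 µg/ml; ampicillin run alongside. Inoculum adjusted to McFarland 0.5 and diluted to approx. 5×10^5 cfu/ml final per well. Plates held overnight at 37 °C. Growth scored per concentration: + resistant, − susceptible. Each plate carried broth+inoculum and broth-only control wells.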

Escherichia coli [2] = experiment: Antibacterial activity against Escherichia coli (ATCC 25922) at concentration 1.0 uM/ml in dimethylformamide, + = resistant; outline: as §1
Escherichia coli [3] = experiment: Antibacterial activity against Escherichia coli (ATCC 25922) at concentration 2.0 uM/ml in dimethylformamide, + = resistant; outline: as §1
Staphylococcus aureus [4] = experiment: Antibacterial activity against Staphylococcus aureus (ATCC 25923) at concentration 0.5 uM/ml in dimethylformamide, + = resistant; outline: as §1
Staphylococcus aureus [5] = experiment: Antibacterial activity against Staphylococcus aureus (ATCC 25923) at concentration 1.0 uM/ml in dimethylformamide, + = resistant; outline: as §1
Staphylococcus aureus [6] = experiment: Antibacterial activity against Staphylococcus aureus (ATCC 25923) at concentration 2.0 uM/ml in dimethylformamide, + = resistant; outline: as §1
Staphylococcus aureus [7] = experiment: Antibacterial activity against Staphylococcus aureus (ATCC 25923) at concentration 4.0 uM/ml in dimethylformamide, + = resistant; outline: as §1
Pseudomonas aeruginosa [8] = experiment: Antibacterial activity against Pseudomonas aeruginosa (ATCC 27853) at concentration 0.5 uM/ml in dimethylformamide, + = resistant; outline: as §1
Pseudomonas aeruginosa [9] = experiment: Antibacterial activity against Pseudomonas aeruginosa (ATCC 27853) at concentration 1.0 uM/ml in dimethylformamide, + = resistant; outline: as §1
Pseudomonas aeruginosa [10] = experiment: Antibacterial activity against Pseudomonas aeruginosa (ATCC 27853) at concentration 2.0 uM/ml in dimethylformamide, + = resistant; outline: as §1
Pseudomonas aeruginosa [11] = experiment: Antibacterial activity against Pseudomonas aeruginosa (ATCC 27853) at concentration 4.0 uM/ml in dimethylformamide, + = resistant; outline: as §1
Escherichia coli [12] = experiment: Antibacterial activity against Escherichia coli (ATCC 25922) at concentration 4.0 uM/ml in dimethylformamide, + = resistant; outline: as §1
Escherichia coli [13] = experiment: Antibacterial activity against Escherichia coli (ATCC 25922) at concentration 8.0 uM/ml in dimethylformamide, + = resistant; outline: as §1
Escherichia coli [14] = experiment: Antibacterial activity against Escherichia coli (ATCC 25922) at concentration 16.0 uM/ml in dimethylformamide, + = resistant; outline: as §1
Escherichia coli [15] = experiment: Antibacterial activity against Escherichia coli (ATCC 25922) at concentration 32.0 uM/ml in dimethylformamide, + = resistant; outline: as §1
Escherichia coli [16] = experiment: Antibacterial activity against Escherichia coli (ATCC 25922) at concentration 64.0 uM/ml in dimethylformamide, + = resistant; outline: as §1
Staphylococcus aureus [17] = experiment: Antibacterial activity against Staphylococcus aureus (ATCC 25923) at concentration 8.0 uM/ml in dimethylformamide, + = resistant; outline: as §1
Pseudomonas aeruginosa [18] = experiment: Antibacterial activity against Pseudomonas aeruginosa (ATCC 27853) at concentration 8.0 uM/ml in dimethylformamide, + = resistant; outline: as §1
Staphylococcus aureus [19] = experiment: Antibacterial activity against Staphylococcus aureus (ATCC 25923) at concentration 16.0 uM/ml in dimethylformamide, + = resistant; outline: as §1
Staphylococcus aureus [20] = experiment: Antibacterial activity against Staphylococcus aureus (ATCC 25923) at concentration 32.0 uM/ml in dimethylformamide, + = resistant; outline: as §1
Staphylococcus aureus [21] = experiment: Antibacterial activity against Staphylococcus aureus (ATCC 25923) at concentration 64.0 uM/ml in dimethylformamide, + = resistant; outline: as §1
Pseudomonas aeruginosa [22] = experiment: Antibacterial activity against Pseudomonas aeruginosa (ATCC 27853) at concentration 16.0 uM/ml in dimethylformamide, + = resistant; outline: as §1
Pseudomonas aeruginosa [23] = experiment: Antibacterial activity against Pseudomonas aeruginosa (ATCC 27853) at concentration 32.0 uM/ml in dimethylformamide, + = resistant; outline: as §1

Measured: MIC

CC1(C)S[C@@H]2[C@H](NC(=O)[C@H](N)c3ccccc3)C(=O)N2[C@H]1C(=O)O
Resistant: Escherichia coli [1] | Escherichia coli [2] | Escherichia coli [3] | Staphylococcus aureus [4] | Staphylococcus aureus [5] | Staphylococcus aureus [6] | Staphylococcus aureus [7] | Pseudomonas aeruginosa [8] | Pseudomonas aeruginosa [9] | Pseudomonas aeruginosa [10] | Pseudomonas aeruginosa [11]

N#CC1=C(N)Oc2ccc3ccccc3c2C1c1ccccc1 (stereo not drawn)
Resistant: all assays above

N#CC1=C(N)Oc2cc(O)ccc2C1c1cc2ccccc2nc1Cl (stereo not drawn)
not listed: Escherichia coli [16]
Resistant: all other assays above

N#CC1=C(N)Oc2ccc3ccccc3c2C1n1ccc2ccccc21 (stereo not drawn)
Resistant: all assays above

N#CC1=C(N)Oc2cc(O)ccc2C1n1ccc2ccccc21 (stereo not drawn)
Resistant: all assays above

N#CC1=C(N)Oc2cc(O)ccc2C1c1ccc2c(c1)OCO2 (stereo not drawn)
Resistant: all assays above

N#CC1=C(N)Oc2ccc3ccccc3c2C1c1ccc2c(c1)OCO2 (stereo not drawn)
Resistant: all assays above
